Experiments:
[1] = target: T1, 5-hydroxytryptamine receptor 6 (Homo sapiens, UniProt P50406); assay: Binding affinity as displacement of [3H]5-HT binding to 5-hydroxytryptamine 6 receptor in HeLa cells.; type: cell-based
Outline: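 Human 5-HT6 stably expressed in HeLa cells; washed membranes in 50 mM Tris, 0.03% ascorbic acid, pH 7.6. Nonspecific binding defined with 10 µM 5-HT. Filtration and scintillation counting; one-site fit gave IC50, converted to Ki by Cheng-Prusoff. Geometric mean of ≥3 experiments, each in duplicate.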

[2] = target: T2, 5-hydroxytryptamine receptor 1A (Homo sapiens, UniProt P08908); assay: Binding affinity against 5-hydroxytryptamine 1A receptor in HeLa cells was determined using [3H]5-HT; type: cell-based
T2 sequence (P08908 whole entry): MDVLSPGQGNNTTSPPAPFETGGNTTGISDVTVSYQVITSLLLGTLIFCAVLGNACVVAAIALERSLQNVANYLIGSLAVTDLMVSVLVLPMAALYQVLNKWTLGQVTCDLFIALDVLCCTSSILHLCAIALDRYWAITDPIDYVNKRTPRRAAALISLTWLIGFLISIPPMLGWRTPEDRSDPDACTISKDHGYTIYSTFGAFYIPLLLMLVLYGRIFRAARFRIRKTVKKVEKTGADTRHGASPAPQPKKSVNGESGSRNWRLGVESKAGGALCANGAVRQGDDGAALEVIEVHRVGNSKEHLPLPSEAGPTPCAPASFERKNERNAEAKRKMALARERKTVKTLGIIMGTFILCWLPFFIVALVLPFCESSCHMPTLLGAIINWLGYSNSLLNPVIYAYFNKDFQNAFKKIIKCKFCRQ

[3] = target: 5-hydroxytryptamine receptor 1B (Homo sapiens, UniProt P28222); assay: Binding affinity against 5-hydroxytryptamine 1B receptor in CHO cells using [3H]5-HT as radioligand; type: cell-based
[4] = target: 5-hydroxytryptamine receptor 1D (Homo sapiens, UniProt P28221); assay: Binding affinity against 5-hydroxytryptamine 1D receptor in CHO cells using [3H]5-HT as radioligand; type: cell-based
[5] = target: 5-hydroxytryptamine receptor 2A (Rattus norvegicus, UniProt P14842); assay: Binding affinity for 5-hydroxytryptamine 2 receptor of rat cortical membrane using [3H]DOB radioligand
[6] = target: 5-hydroxytryptamine receptor 5A (Rattus norvegicus, UniProt P35364); assay: Binding affinity against 5-hydroxytryptamine 5A receptor in HEK 293 cells was determined using [3H]LSD as radioligand; type: cell-based, HEK293
[7] = target: 5-hydroxytryptamine receptor 7 (Homo sapiens, UniProt P34969); assay: Binding affinity for 5-hydroxytryptamine 7 receptor human cloned receptors in CHO cells using [3H]5-HT; type: cell-based
[8] = target: D(2) dopamine receptor (Homo sapiens, UniProt P14416); assay: Binding affinity against dopamine receptor D2 using [3H]spiperone radioligand in CHO cells; type: cell-based
[9] = target: T3, D(4) dopamine receptor (Homo sapiens, UniProt P21917); assay: Binding affinity against dopamine receptor D4 cloned in HEK 293 cells using [3H]spiperone radioligand; type: cell-based, HEK293
T3 sequence (P21917 whole entry): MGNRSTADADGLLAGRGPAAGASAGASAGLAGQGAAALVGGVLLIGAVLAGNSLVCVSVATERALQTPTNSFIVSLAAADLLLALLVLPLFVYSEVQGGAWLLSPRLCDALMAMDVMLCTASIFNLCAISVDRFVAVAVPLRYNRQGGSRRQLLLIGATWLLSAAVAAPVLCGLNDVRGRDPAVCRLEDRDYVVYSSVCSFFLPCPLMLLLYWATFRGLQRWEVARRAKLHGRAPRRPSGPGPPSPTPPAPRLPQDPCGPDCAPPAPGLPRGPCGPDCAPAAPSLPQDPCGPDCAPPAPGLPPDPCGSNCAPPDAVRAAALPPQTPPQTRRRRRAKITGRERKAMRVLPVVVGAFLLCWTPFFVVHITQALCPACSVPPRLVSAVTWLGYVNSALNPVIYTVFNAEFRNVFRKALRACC

[10] = target: D(3) dopamine receptor (Homo sapiens, UniProt P35462); assay: Binding affinity against dopamine receptor D3 in HEK 293 cells using [3H]spiperone radioligand; type: cell-based, HEK293
[11] = target: T4, 5-hydroxytryptamine receptor 1F (Homo sapiens, UniProt P30939); assay: Binding affinity against 5-hydroxytryptamine 1F receptor in CHO cells using [3H]5-HT radioligand; type: cell-based
T4 sequence (P30939 whole entry): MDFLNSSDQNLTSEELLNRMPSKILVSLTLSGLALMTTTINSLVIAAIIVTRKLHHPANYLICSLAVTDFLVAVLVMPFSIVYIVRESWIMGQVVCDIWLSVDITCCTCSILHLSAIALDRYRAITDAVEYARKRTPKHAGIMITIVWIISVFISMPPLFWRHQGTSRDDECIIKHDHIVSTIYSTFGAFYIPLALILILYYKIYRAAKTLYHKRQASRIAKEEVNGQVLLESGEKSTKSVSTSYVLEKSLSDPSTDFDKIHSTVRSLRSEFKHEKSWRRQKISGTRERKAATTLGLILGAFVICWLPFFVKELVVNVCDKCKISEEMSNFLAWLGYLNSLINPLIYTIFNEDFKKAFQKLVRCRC

[12] = target: T1, 5-hydroxytryptamine receptor 6; assay: Binding affinity as displacement of [3H]5-HT binding to 5-hydroxytryptamine 6 receptor in HeLa cells; type: cell-based
Outline: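 Membranes from HeLa cells stably expressing cloned human 5-HT6 receptor, in 50 mM Tris with 0.03% ascorbic acid, pH 7.6. […] Nonspecific binding defined by 10 µM 5-HT. Filtration, then scintillation counting. One-site fit gave IC50, converted to Ki by Cheng-Prusoff. Geometric mean of ≥3 independent duplicate runs.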

[13] = target: T4, 5-hydroxytryptamine receptor 1F; assay: Binding affinity against 5-hydroxytryptamine 1F receptor in CHO using [3H]5-HT radioligand

Chain of 5-hydroxytryptamine receptor 1B (P28222 whole entry): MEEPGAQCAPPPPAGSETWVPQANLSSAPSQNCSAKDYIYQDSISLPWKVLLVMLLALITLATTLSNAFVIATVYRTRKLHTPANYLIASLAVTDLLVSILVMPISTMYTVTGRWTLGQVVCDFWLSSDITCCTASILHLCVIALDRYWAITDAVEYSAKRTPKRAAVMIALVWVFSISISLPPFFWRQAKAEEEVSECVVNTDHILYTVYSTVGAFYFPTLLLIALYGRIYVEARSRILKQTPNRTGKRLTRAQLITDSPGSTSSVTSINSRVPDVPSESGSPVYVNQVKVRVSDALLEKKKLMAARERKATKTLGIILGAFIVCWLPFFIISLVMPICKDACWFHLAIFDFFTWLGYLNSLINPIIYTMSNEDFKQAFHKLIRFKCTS
Chain of 5-hydroxytryptamine receptor 2A (P14842 whole entry): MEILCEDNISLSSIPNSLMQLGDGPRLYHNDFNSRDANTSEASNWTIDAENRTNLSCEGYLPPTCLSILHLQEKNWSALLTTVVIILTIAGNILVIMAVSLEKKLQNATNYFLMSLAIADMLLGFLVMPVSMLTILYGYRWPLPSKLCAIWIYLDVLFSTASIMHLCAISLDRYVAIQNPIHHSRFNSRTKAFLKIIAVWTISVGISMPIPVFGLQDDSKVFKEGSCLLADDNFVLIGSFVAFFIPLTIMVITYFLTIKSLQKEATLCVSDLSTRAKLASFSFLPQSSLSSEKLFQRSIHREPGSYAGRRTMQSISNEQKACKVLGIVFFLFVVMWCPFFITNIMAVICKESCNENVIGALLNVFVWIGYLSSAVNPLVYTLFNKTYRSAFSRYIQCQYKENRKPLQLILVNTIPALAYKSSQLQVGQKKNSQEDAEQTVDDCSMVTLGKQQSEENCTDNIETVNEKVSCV
T1 sequence (P50406 whole entry): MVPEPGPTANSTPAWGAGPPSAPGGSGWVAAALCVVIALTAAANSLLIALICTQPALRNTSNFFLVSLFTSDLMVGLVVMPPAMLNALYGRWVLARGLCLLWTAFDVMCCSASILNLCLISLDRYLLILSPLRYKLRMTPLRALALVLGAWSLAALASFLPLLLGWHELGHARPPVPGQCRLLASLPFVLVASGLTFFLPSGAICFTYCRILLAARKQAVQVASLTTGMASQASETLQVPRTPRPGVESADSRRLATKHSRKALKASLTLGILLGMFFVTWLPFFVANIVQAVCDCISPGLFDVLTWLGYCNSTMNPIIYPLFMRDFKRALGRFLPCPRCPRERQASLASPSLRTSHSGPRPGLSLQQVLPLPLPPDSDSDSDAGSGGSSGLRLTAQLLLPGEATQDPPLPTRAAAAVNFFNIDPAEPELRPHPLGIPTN
Chain of 5-hydroxytryptamine receptor 1D (P28221 whole entry): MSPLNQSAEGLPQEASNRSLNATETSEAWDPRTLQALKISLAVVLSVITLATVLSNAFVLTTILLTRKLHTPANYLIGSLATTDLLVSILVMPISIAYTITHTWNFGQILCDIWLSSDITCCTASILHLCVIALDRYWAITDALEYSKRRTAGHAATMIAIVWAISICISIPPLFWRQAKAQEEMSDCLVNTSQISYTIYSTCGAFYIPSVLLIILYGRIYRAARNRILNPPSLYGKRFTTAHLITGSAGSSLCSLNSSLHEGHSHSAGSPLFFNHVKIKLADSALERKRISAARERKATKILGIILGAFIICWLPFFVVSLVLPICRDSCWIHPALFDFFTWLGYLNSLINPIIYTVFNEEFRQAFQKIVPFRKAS
Chain of 5-hydroxytryptamine receptor 5A (P35364 whole entry): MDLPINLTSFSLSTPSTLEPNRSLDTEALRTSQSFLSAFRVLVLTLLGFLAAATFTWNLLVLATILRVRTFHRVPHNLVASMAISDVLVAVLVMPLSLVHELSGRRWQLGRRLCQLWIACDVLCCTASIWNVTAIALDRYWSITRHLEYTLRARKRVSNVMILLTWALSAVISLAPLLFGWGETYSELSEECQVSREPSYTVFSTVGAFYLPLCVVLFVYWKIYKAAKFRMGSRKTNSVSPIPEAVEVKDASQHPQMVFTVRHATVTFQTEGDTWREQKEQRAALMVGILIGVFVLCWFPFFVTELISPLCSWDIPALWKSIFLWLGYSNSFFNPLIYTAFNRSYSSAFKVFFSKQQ
Chain of D(2) dopamine receptor (P14416 whole entry): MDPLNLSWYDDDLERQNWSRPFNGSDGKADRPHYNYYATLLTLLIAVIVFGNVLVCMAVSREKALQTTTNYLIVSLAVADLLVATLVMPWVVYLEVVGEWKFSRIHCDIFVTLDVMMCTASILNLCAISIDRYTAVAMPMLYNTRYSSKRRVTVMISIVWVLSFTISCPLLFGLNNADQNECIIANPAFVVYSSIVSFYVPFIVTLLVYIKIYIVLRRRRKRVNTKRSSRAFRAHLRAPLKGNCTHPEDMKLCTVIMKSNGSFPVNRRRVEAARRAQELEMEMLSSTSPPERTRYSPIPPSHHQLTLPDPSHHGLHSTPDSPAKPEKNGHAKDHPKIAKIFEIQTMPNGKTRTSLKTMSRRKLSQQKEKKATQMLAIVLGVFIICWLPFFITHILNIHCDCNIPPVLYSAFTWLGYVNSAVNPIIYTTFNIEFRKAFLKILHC
Chain of D(3) dopamine receptor (P35462 whole entry): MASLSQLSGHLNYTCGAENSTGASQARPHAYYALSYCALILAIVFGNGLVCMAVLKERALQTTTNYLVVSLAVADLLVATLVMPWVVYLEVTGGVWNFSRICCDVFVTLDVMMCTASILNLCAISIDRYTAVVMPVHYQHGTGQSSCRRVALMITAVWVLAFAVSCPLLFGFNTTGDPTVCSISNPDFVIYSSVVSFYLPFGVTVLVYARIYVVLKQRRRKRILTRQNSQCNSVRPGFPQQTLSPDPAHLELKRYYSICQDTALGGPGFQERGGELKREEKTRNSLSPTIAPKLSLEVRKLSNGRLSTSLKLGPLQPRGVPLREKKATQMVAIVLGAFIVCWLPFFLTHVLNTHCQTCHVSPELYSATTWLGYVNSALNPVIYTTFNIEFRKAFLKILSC
Chain of 5-hydroxytryptamine receptor 7 (P34969 whole entry): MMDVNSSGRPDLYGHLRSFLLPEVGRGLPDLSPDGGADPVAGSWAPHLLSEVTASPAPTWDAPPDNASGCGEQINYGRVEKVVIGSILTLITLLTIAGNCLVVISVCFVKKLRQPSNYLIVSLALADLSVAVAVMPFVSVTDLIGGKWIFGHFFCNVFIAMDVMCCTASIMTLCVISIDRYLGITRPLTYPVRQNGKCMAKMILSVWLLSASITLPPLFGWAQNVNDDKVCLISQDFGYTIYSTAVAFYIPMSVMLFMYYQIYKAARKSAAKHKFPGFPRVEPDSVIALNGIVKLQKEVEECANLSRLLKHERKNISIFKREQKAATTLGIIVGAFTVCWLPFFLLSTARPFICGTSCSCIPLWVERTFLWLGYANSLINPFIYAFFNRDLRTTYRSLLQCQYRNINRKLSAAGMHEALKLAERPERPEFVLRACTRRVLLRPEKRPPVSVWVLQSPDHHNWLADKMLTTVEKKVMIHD

## COc1ccc2c(c1)c(CCN(C)C)cn2S(=O)(=O)c1cccs1
[1]
  Ki: 0.0083 µM

## COc1ccc2c(c1)c(CCN(C)C)cn2S(=O)(=O)c1ccc(C)cc1
[1]
  Ki: 0.045 µM

## COc1ccc2c(c1)c(CCN(C)C)cn2S(=O)(=O)c1cccc(Cl)c1
[1]
  Ki: 0.0079 µM

## Cc1ccc(S(=O)(=O)n2cc3c4c(cccc42)[C@H](O)[C@@H](N(C)C)C3)cc1
[2]
  Ki: > 5.6 µM
[3]
  Ki: 3.1 µM
[4]
  Ki: 3.9 µM
[5]
  Ki: 0.32 µM
[6]
  Ki: > 6.4 µM
[1]
  Ki: 0.0072 µM
[7]
  Ki: > 5.8 µM
[8]
  Ki: > 1.7 µM
[9]
  Ki: > 3.2 µM
[10]
  Ki: 3.7 µM

## CN(C)CCc1cn(S(=O)(=O)c2ccccc2)c2ccc(O)cc12
[1]
  Ki: 0.019 µM

## COc1ccc2c(c1)c(CCN(C)C)cn2S(=O)(=O)c1ccccc1
[3]
  Ki: 2.2 µM
[11]
  Ki: 2.5 µM
[4]
  Ki: 0.72 µM
[5]
  Ki: 0.065 µM
[6]
  Ki: > 5 µM
[7]
  Ki: 1.9 µM
[8]
  Ki: 0.21 µM
[9]
  Ki: > 3.2 µM
[10]
  Ki: 0.08 µM

## CN(C)CCCc1cccc2c1ccn2S(=O)(=O)c1ccccc1
[12]
  Ki: 0.0079 µM

## COc1ccc(S(=O)(=O)n2cc(CCN(C)C)c3cc(OC)ccc32)cc1
[1]
  Ki: 0.026 µM

## CCOC(=O)c1[nH]c2ccccc2c1CCN(C)C
[2]
  Ki: 1.8 µM
[3]
  Ki: 0.91 µM
[11]
  Ki: 2 µM
[4]
  Ki: 0.33 µM
[5]
  Ki: 0.13 µM
[1]
  Ki: 0.02 µM
[7]
  Ki: 0.51 µM
[8]
  Ki: 0.059 µM
[9]
  Ki: 1.6 µM
[10]
  Ki: 0.11 µM

## COc1ccc2c(c1)c(CCN)cn2S(=O)(=O)c1ccccc1
[1]
  Ki: 0.04 µM

## CN(C)CCc1cn(C(=O)c2ccccc2)c2ccc(O)cc12
[2]
  Ki: 0.62 µM
[3]
  Ki: 0.42 µM
[13]
  Ki: 0.029 µM
[4]
  Ki: 0.18 µM
[5]
  Ki: 0.2 µM
[6]
  Ki: 4.5 µM
[1]
  Ki: 0.054 µM
[7]
  Ki: 1.6 µM
[8]
  Ki: > 2.2 µM
[9]
  Ki: > 3.9 µM
[10]
  Ki: > 3.5 µM

## NCCc1cccc2c1ccn2S(=O)(=O)c1ccccc1
[2]
  Ki: 0.14 µM
[3]
  Ki: 0.0065 µM
[11]
  Ki: 0.047 µM
[4]
  Ki: 0.0045 µM
[5]
  Ki: 0.0048 µM
[6]
  Ki: 1.2 µM
[1]
  Ki: 0.0024 µM
[7]
  Ki: 0.029 µM
[8]
  Ki: > 1.7 µM
[9]
  Ki: > 3.2 µM
[10]
  Ki: 0.94 µM

## CN(C)CCc1cccc2[nH]c(C(=O)c3ccccc3)cc12
[1]
  Ki: 0.26 µM

## COc1ccc2c(c1)c(CCN(C)C)cn2S(=O)(=O)c1ccccc1Cl
[1]
  Ki: 0.011 µM

Reference: ChEMBL document CHEMBL1134783, “N-Arylsulfonylindole derivatives as serotonin 5-HT(6) receptor ligands” (J Med Chem, 2001)
